The values that follow come from ChEMBL document CHEMBL5678799 (Biochem J, 2009).

The target in series [1] is T1, Mitogen-activated protein kinase; ERK1/ERK2 (Homo sapiens) (UniProt P27361+P28482). Put plainly: Inhibition of ERK1/2 in serum starved/PMA-stimulated HEK293 cells assessed as reduction in RSK phosphorylation at T573 residues at 200 nM incubated for 30 mins by immunoblot analysis. The series is classed as cell-based. For orientation: In western blotting, separated proteins are transferred to a membrane and probed.

For series [2], the target named is T1, Mitogen-activated protein kinase; ERK1/ERK2 (Homo sapiens). Put plainly: Inhibition of ERK1/2 in serum starved/PMA-stimulated HEK293 cells assessed as reduction in RSK phosphorylation at S227 residues at 200 nM incubated for 30 mins by immunoblot analysis. It counts as cell-based.
Series [3] has the same target. Kind of series: Inhibition of ERK1/2 in serum starved/PMA-stimulated HEK293 cells assessed as reduction in RSK activity at 200 nM using crosstide as substrate incubated for 30 mins in presence of [32P]-ATP by liquid-scintillation counting method. The series is classed as cell-based.
The target is the same in series [4]. Kind of series: Inhibition of ERK1/2 in serum starved/PMA-stimulated HEK293 cells assessed as reduction in ERK1/2 phosphorylation at T202/Y204 residues at 200 nM incubated for 30 mins by immunoblot analysis. It counts as cell-based.
The target is the same in series [5]. Kind of series: Inhibition of ERK1/2 in serum starved/PMA-stimulated HEK293 cells assessed as reduction in RSK phosphorylation at S380 residues at 200 nM incubated for 30 mins by immunoblot analysis. The series is classed as cell-based.
Series [6] has as its target Serine/threonine-protein kinase mTOR (Homo sapiens) (UniProt P42345). The settings on record: HeLa, dose 100.0 nM, time 30.0 min.
In series [7] the target is Serine/threonine-protein kinase mTOR (Mus musculus) (UniProt Q9JLN9). Conditions: MEF, dose 100.0 nM, time 30.0 min.
Series [8] relates to MEF. Put plainly: Induction of cell cycle arrest in mLST8 knockout MEF cells assessed as accumulation at G2 phase at 100 nM incubated for 1 to 3 days by propidium iodide staining based flow cytometric analysis (reference value: 14.1 +/- 0.69%). The series is classed as toxicity. The settings on record: mouse, 0.1 µM, time 1-3 day. Background: A flow cytometer gives signals particle by particle.

For series [9], the target named is Serine/threonine-protein kinase mTOR (Mus musculus) (UniProt Q9JLN9). The settings on record: MEF, dose 100.0 nM, time 30.0 min. The source holds these as a separate data set.
Series [10] relates to MEF. Kind of series: Induction of cell cycle arrest in MEF cells assessed as accumulation at G1 phase at 100 nM incubated for 1 to 3 days by propidium iodide staining based flow cytometric analysis (reference value: 21.4 +/- 1.7%). The settings on record: mouse, 0.1 µM, time 1-3 day. The series is classed as toxicity.
Series [11] deals with Serine/threonine-protein kinase mTOR (Mus musculus) (UniProt Q9JLN9). The settings on record: MEF, dose 100.0 nM, time 30.0 min. This is another data set of the same source.
The target of series [12] is Serine/threonine-protein kinase mTOR (Homo sapiens) (UniProt P42345). Conditions: HEK293, dose 100.0 nM, time 30.0 min.
In series [13] the test system is MEF. Put plainly: Induction of cell cycle arrest in MEF cells assessed as accumulation at S phase at 100 nM incubated for 1 to 3 days by propidium iodide staining based flow cytometric analysis (reference value: 61.5 +/- 0.78%). Conditions: mouse, 0.1 µM, time 1-3 day. It counts as toxicity.
For series [14], the target named is Serine/threonine-protein kinase mTOR (Homo sapiens) (UniProt P42345). Conditions: HEK293, dose 100.0 nM, time 30.0 min. This is another data set of the same source.
Series [15] has as its system MEF. Kind of series: Induction of cell cycle arrest in mLST8 knockout MEF cells assessed as accumulation at G1 phase at 100 nM incubated for 1 to 3 days by propidium iodide staining based flow cytometric analysis (reference value: 22.2 +/- 0.59%). Conditions: mouse, 0.1 µM, time 1-3 day. The series is classed as toxicity.
The target of series [16] is Serine/threonine-protein kinase mTOR (Mus musculus) (UniProt Q9JLN9). Conditions: MEF, dose 100.0 nM, time 30.0 min. This is another data set of the same source.
The target is the same in series [17]. Conditions: MEF, dose 100.0 nM, time 30.0 min. This is another data set of the same source.
Series [18] relates to MEF. Put plainly: Induction of cell cycle arrest in MEF cells assessed as accumulation at G2 phase at 100 nM incubated for 1 to 3 days by propidium iodide staining based flow cytometric analysis (reference value: 15.4 +/- 2.04%). It counts as toxicity. The settings on record: mouse, 0.1 µM, time 1-3 day.
For series [19], the system named is MEF. Put plainly: Induction of cell cycle arrest in mLST8 knockout MEF cells assessed as accumulation at S phase at 100 nM incubated for 1 to 3 days by propidium iodide staining based flow cytometric analysis (reference value: 59.7 +/- 0.49%). It counts as toxicity. The settings on record: mouse, 0.1 µM, time 1-3 day.
Series [20] concerns MEF. Kind of series: Inhibition of PI3K/mTOR in MEF cells assessed as reduction in NDRG1 phosphorylation incubated ay 1 uM for 30 mins by immunoblot analysis. The series is classed as cell-based. Conditions: Mus musculus. In a few lines:
(§1)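 HeLa cells or wild-type/knockout MEFs cultured in 10% serum and treated 30 min with inhibitor. Lysed in Tris lysis buffer and extracts immunoblotted with an antibody to NDRG1 phosphorylated at Thr346/356/366. Three experiments.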

In another series the test system is HeLa. Put plainly: Inhibition of PI3K/mTOR in human HeLa cells assessed as reduction in NDRG1 phosphorylation incubated ay 1 uM for 30 mins by immunoblot analysis. The series is classed as cell-based. In a few lines:
as §1

Series [21] relates to MEF. Kind of series: Inhibition of PI3K in serum starved MEF cells assessed as reduction IGF1-stimulated AKT phosphorylation at Thr308 residue at 1 uM incubated for 20 mins by immunoblot analysis. The series is classed as cell-based. The settings on record: Mus musculus. The method, boiled down:
(§2)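 Wild-type, Rictor-, mLST8- or Sin1-knockout MEFs serum-deprived, pretreated 30 min with inhibitor, then stimulated with IGF-1 for 20 min. Lysates immunoblotted for Akt Thr308 phosphorylation. Three independent experiments.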

In series [22] the test system is HEK293. Kind of series: Inhibition of PI3K in IGF1-stimulated HEK293 cells assessed as reduction in IGF1-stimulated PtdIns(3,4,5)P3 production at 2 uM pre incubated for 30 mins followed by IGF1-stimulation for 10 mins. The series is classed as cell-based. The settings on record: Homo sapiens.
Series [23] relates to MEF. Kind of series: Inhibition of PI3K in serum starved sin1 knockout MEF cells assessed as reduction IGF1-stimulated AKT phosphorylation at Thr308 residue at 1 uM incubated for 20 mins by immunoblot analysis. It counts as cell-based. Conditions: Mus musculus. The method, boiled down:
as §2

Series [24] concerns HEK293. Kind of series: Inhibition of PI3K in serum starved HEK293 cells expressing GST-tagged-AKT1 S473D mutant assessed as reduction in IGF1-stimulated AKT1 phosphorylation at Thr308 residue at 1 uM incubated for 20 mins by immunoblot analysis. It counts as cell-based. The settings on record: Homo sapiens. The method, boiled down: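 HEK-293 cells transfected with wild-type or S473D GST–Akt1. At 24 h, serum-starved 16 h, pretreated 30 min with inhibitor, then stimulated with IGF-1 for 20 min. Lysates immunoblotted for Thr308 phosphorylation. Three separate experiments.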

The test system of series [25] is MEF. Put plainly: Inhibition of PI3K in serum starved mLST8 knockout MEF cells assessed as reduction IGF1-stimulated AKT phosphorylation at Thr308 residue at 1 uM incubated for 20 mins by immunoblot analysis. The settings on record: Mus musculus. The series is classed as cell-based. In a few lines:
as §2

In series [26] the test system is MEF. Kind of series: Inhibition of PI3K in serum starved Rictor knockout MEF cells assessed as reduction IGF1-stimulated AKT phosphorylation at Thr308 residue at 1 uM incubated for 20 mins by immunoblot analysis. It counts as cell-based. Conditions: Mus musculus. In a few lines: as §2

Active and inactive are the calls of the source. No cut-off for these calls is given here.

T1 sequence (P27361 whole entry, looked up): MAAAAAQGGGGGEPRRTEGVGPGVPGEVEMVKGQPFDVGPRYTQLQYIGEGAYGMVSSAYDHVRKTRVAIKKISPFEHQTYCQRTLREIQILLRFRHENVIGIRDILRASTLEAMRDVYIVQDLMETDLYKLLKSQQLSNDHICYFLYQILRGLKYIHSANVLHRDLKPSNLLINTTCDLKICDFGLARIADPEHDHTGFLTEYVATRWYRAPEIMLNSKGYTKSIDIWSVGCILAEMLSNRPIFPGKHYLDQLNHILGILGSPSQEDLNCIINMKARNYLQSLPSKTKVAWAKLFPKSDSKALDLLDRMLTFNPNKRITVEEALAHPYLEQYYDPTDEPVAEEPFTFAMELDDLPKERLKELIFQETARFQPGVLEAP
T1 sequence (P28482 whole entry, looked up): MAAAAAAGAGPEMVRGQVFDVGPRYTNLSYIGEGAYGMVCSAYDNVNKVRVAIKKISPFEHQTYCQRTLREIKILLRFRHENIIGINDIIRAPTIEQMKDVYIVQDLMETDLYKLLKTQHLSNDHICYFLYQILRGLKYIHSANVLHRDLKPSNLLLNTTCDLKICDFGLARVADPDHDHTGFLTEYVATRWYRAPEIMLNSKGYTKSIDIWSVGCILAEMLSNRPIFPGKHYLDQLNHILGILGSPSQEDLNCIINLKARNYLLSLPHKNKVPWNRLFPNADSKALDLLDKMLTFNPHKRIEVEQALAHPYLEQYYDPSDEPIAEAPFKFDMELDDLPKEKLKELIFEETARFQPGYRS

`O=C(NOCC(O)CO)c1ccc(F)c(F)c1Nc1ccc(I)cc1Cl` (configuration not stated): the inhibition entry in [1], in series [2], in [3], in series [4] and in series [5] was “Active” each time.
As for `CO[C@H]1C[C@@H]2CC[C@@H](C)[C@@](O)(O2)C(=O)C(=O)N2CCCC[C@H]2C(=O)O[C@H]([C@H](C)C[C@@H]2CC[C@@H](O)[C@H](OC)C2)CC(=O)[C@H](C)/C=C(\C)[C@@H](O)[C@@H](OC)C(=O)[C@H](C)C[C@H](C)/C=C/C=C/C=C/1C` [SIROLIMUS], the inhibition entry in series [6] and in series [16] was “inactive” each time. In addition, the inhibition entry in [7], in [9], in series [11], in series [12], in series [14] and in [17] was “Active” throughout. Further, the Activity with MEF [8] worked out at 14.4%; in the series with MEF [10], 29.8%; in the series with MEF [13] it was 56.7%; with MEF [15] it was 35.8%; with MEF [18], 11.2%; with MEF [19], 46.5%.
In the case of `Oc1cccc(-c2nc(N3CCOCC3)c3oc4ncccc4c3n2)c1`, the inhibition entry with MEF [20], in the series with HeLa, in the series on MEF [21], in the series on HEK293 [22], in the series with MEF [23] and with HEK293 [24] was “Active” each time. For the same molecule, the inhibition entry with MEF [25] and with MEF [26] was “Active” throughout.
